ChEMBL document CHEMBL4130600, “Keikipukalides, Furanocembrane Diterpenes from the Antarctic Deep Sea Octocoral Plumarella delicatissima” (J Nat Prod, 2018)
pIC50: −log10 of the molar value. The source made the active and inactive calls.

Assays:
Enterococcus faecium = test: Antibacterial activity against drug-resistant Enterococcus faecium; format: functional, organism-based
Clostridioides difficile = test: Antibacterial activity against Clostridium difficile; format: functional, organism-based
Naegleria fowleri = test: […] activity against Naegleria fowleri; format: functional, organism-based
Leishmania donovani = test: Antileishmanial activity against Leishmania donovani MHOM/SD/75/1246/130 axenic amastigotes infected in mouse J774A.1 cells after 72 hrs by Draq5 staining based assay; format: functional, organism-based; conditions: MHOM/SD/75/1246/130, J774.A1, 72 h
Method in brief: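 Amastigotes grown axenically at 37 °C in RPMI 1640, pH 5.5, with Hepes, MES, hemin, xanthine, Tween-80 and 20% heat-inactivated FBS. Parasites added 10:1 to 2000 J774A.1 macrophages per well, 24 h at 37 °C, 5% CO2, then extracellular parasites washed off. Compounds from 10 μg/mL, 1:2 serial dilution, 72 h. Fixed in 2% paraformaldehyde, Draq5 stain, imaged; amastigotes per 500 macrophages counted for IC50.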

Klebsiella pneumoniae = test: Antibacterial activity against drug-resistant Klebsiella pneumoniae; format: functional, organism-based
Pseudomonas aeruginosa = test: Antibacterial activity against drug-resistant Pseudomonas aeruginosa; format: functional, organism-based
A549 = test: Cytotoxicity against human A549 cells after 72 hrs by CellTiter 96 AQueous one solution cell proliferation assay; format: cell-based; conditions: A549, 72 h
Method in brief: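 A549 cells seeded at 1440 cells/well in F12K with 10% FBS and 1% penicillin–streptomycin, with compounds in doubling dilutions from 50 μg/mL final. Incubated 72 h at 37 °C, 5% CO2. MTS added 4 h before the end, OD read at 490 nm. Controls were cells with media and media alone.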

Enterobacter = test: Antibacterial activity against drug-resistant Enterobacter; format: functional, organism-based
Acinetobacter baumannii = test: Antibacterial activity against drug-resistant Acinetobacter baumannii; format: functional, organism-based
Staphylococcus aureus = test: Antibacterial activity against drug-resistant Staphylococcus aureus; format: functional, organism-based

C=C(C)[C@@H]1C/C=C2\C(=O)O[C@@H](C[C@@]3(C)O[C@@H]3C3=CC(C=O)=C(C1)O3)[C@@H]2OC(C)=O
inactive: Activity (Enterococcus faecium) | Activity (Clostridioides difficile) | Activity (Naegleria fowleri) | Activity (Klebsiella pneumoniae) | Activity (Pseudomonas aeruginosa) | Activity (Enterobacter) | Activity (Acinetobacter baumannii) | Activity (Staphylococcus aureus)
< 4.30: pIC50 (A549)
5.06: pIC50 (Leishmania donovani)

C=C(C)[C@@H]1CC(=O)[C@H]2[C@H](C1)[C@@H]1C(=O)O[C@@H]3C[C@]4(C)O[C@H]2C(=O)[C@@H]4[C@H]13
5.36: pIC50 (Leishmania donovani)
inactive: Activity (Enterococcus faecium) | Activity (Clostridioides difficile) | Activity (Naegleria fowleri) | Activity (Klebsiella pneumoniae) | Activity (Pseudomonas aeruginosa) | Activity (Enterobacter) | Activity (Acinetobacter baumannii) | Activity (Staphylococcus aureus)
< 4.30: pIC50 (A549)

C=C(C)[C@H]1CC2=C(C=O)C=C(O2)[C@H]2O[C@]2(C)C[C@@H]2OC(=O)/C(=C\[C@H]1OC(C)=O)[C@H]2OC(C)=O
5.07: pIC50 (Leishmania donovani)
inactive: Activity (Enterococcus faecium) | Activity (Clostridioides difficile) | Activity (Naegleria fowleri) | Activity (Klebsiella pneumoniae) | Activity (Pseudomonas aeruginosa) | Activity (Enterobacter) | Activity (Acinetobacter baumannii) | Activity (Staphylococcus aureus)
< 4.30: pIC50 (A549)

C=C(C)[C@@H]1/C=C/[C@]23O[C@H]2[C@H](C[C@](C)(O)[C@@H](OC(C)=O)C2=CC(C=O)=C(C1)O2)OC3=O
4.92: pIC50 (Leishmania donovani)
< 4.30: pIC50 (A549)
inactive: Activity (Enterococcus faecium) | Activity (Clostridioides difficile) | Activity (Naegleria fowleri) | Activity (Klebsiella pneumoniae) | Activity (Pseudomonas aeruginosa) | Activity (Enterobacter) | Activity (Acinetobacter baumannii) | Activity (Staphylococcus aureus)

C=C(C)[C@H]1CC2=C(C=O)C=C(O2)[C@H]2O[C@]2(C)C[C@H]2C=C(C(=O)O2)[C@@H](OC(C)=O)C1
5.06: pIC50 (Leishmania donovani)
inactive: Activity (Enterococcus faecium) | Activity (Clostridioides difficile) | Activity (Naegleria fowleri) | Activity (Klebsiella pneumoniae) | Activity (Pseudomonas aeruginosa) | Activity (Enterobacter) | Activity (Acinetobacter baumannii) | Activity (Staphylococcus aureus)
< 4.30: pIC50 (A549)

CCCCCCCCCCCCCCCCOP(=O)([O-])OCC[N+](C)(C)C [MILTEFOSINE]
5.21: pIC50 (Leishmania donovani)

C=C(C)[C@@H]1/C=C/[C@]23O[C@H]2[C@H](C[C@@]2(C)O[C@@H]2C2=CC(C=O)=C(C1)O2)OC3=O
inactive: Activity (Enterococcus faecium) | Activity (Clostridioides difficile) | Activity (Naegleria fowleri) | Activity (Klebsiella pneumoniae) | Activity (Pseudomonas aeruginosa) | Activity (Enterobacter) | Activity (Acinetobacter baumannii) | Activity (Staphylococcus aureus)
< 4.30: pIC50 (A549)
< 4.55: pIC50 (Leishmania donovani)

C=C(C)[C@@H]1CCC2=C[C@H](C[C@@]3(C)O[C@@H]3C3=CC(C=O)=C(C1)O3)OC2=O
inactive: Activity (Enterococcus faecium) | Activity (Clostridioides difficile) | Activity (Naegleria fowleri) | Activity (Klebsiella pneumoniae) | Activity (Pseudomonas aeruginosa) | Activity (Enterobacter) | Activity (Acinetobacter baumannii) | Activity (Staphylococcus aureus)
< 4.30: pIC50 (A549)
5.72: pIC50 (Leishmania donovani)
